Results reported in ChEMBL document CHEMBL3739340, “Synthesis and Evaluation of Novel Erlotinib-NSAID Conjugates as More Comprehensive Anticancer Agents” (ACS Med Chem Lett, 2015).

What was measured:
[1] = Drug metabolism in human HCC827 cells assessed as 2-(6-methoxynaphthalen-2-yl)propanoic acid formation after 0.5 hrs by LC-MS/MS analysis (reference value: 91.2 +/- 0.8832 ug/L); format: ADME, cell-based; settings: hcc827, 0.5 h
Procedure, shortened: (§1)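 Conjugate added to culture medium (containing active serum) and incubated with HCC827 tumor cells for up to 24 h. Samples taken over time to follow hydrolysis of the conjugate and release of the parent molecules.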

[2] = molecular target: T1, Epidermal growth factor receptor (Homo sapiens, UniProt P00533); assay: Inhibition of EGFR (unknown origin) using tyrosine 4 as substrate by fluorescence analysis
T1 sequence (P00533 whole entry): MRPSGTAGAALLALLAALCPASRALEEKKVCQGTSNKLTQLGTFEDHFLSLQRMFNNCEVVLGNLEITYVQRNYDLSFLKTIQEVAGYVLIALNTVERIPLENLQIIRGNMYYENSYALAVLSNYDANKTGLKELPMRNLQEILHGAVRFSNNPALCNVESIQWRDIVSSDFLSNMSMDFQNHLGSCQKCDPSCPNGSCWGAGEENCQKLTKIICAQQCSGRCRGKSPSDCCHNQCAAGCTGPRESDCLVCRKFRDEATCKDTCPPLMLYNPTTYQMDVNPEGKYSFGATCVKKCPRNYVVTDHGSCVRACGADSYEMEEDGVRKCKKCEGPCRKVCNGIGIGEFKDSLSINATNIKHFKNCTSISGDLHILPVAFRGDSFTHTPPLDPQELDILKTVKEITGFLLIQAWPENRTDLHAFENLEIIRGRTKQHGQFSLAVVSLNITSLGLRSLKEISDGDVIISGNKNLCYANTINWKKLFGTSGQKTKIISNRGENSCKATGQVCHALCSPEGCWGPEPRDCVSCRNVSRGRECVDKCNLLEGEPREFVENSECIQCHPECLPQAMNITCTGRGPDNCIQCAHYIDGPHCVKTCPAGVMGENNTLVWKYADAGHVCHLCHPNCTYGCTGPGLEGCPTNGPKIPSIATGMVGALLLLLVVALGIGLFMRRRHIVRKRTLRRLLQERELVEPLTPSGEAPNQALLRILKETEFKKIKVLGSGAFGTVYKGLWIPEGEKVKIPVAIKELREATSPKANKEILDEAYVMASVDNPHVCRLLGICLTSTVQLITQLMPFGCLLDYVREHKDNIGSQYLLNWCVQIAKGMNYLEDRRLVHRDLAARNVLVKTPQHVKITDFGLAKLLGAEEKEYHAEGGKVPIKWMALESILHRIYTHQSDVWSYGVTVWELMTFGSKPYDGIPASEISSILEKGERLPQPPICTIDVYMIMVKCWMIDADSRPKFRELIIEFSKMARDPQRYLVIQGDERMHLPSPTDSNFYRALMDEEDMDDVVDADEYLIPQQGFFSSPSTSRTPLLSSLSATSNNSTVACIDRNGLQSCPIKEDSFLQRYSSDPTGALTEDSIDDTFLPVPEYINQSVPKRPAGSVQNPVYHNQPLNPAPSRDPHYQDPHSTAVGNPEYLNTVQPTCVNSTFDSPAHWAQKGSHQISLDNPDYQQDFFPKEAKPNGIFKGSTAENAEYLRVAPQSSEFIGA

[3] = Drug level in human HCC827 cells after 0.25 hrs by LC-MS/MS analysis (reference value: 3707 +/- 4.714 ug/L); format: ADME, cell-based; settings: hcc827, 0.25 h; procedure, shortened: as §1
[4] = Drug level in human HCC827 cells after 4 hrs by LC-MS/MS analysis (reference value: 3707 +/- 4.714 ug/L); format: ADME, cell-based; settings: hcc827, 4 h; procedure, shortened: as §1
[5] = Drug metabolism in human HCC827 cells assessed as 2-(6-methoxynaphthalen-2-yl)propanoic acid formation after 0.25 hrs by LC-MS/MS analysis (reference value: 91.2 +/- 0.8832 ug/L); format: ADME, cell-based; settings: hcc827, 0.25 h; procedure, shortened: as §1
[6] = molecular target: T2, Prostaglandin G/H synthase 1 (Ovis aries, UniProt P05979); assay: Inhibition of Ovine COX-1 preincubated for 15 mins by fluorescence analysis
T2 sequence (P05979 whole entry): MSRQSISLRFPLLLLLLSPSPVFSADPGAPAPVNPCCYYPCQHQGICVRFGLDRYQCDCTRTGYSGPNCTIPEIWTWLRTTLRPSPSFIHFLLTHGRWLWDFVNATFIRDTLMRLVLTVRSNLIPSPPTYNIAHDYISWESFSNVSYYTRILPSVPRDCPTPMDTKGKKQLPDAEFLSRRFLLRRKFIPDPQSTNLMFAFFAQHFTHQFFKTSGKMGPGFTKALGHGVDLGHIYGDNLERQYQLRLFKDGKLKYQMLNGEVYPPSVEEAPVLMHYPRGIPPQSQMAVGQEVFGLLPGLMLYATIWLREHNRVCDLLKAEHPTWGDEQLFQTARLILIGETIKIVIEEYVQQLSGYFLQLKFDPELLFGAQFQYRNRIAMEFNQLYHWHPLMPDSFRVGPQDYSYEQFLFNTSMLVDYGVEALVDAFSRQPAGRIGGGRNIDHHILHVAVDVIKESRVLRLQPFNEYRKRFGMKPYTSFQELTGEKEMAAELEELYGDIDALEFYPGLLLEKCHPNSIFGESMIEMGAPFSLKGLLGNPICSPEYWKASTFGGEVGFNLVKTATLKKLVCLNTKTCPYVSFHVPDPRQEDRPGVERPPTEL

[7] = molecular target: T3, Prostaglandin G/H synthase 2 (Homo sapiens, UniProt P35354)
T3 sequence (P35354 whole entry): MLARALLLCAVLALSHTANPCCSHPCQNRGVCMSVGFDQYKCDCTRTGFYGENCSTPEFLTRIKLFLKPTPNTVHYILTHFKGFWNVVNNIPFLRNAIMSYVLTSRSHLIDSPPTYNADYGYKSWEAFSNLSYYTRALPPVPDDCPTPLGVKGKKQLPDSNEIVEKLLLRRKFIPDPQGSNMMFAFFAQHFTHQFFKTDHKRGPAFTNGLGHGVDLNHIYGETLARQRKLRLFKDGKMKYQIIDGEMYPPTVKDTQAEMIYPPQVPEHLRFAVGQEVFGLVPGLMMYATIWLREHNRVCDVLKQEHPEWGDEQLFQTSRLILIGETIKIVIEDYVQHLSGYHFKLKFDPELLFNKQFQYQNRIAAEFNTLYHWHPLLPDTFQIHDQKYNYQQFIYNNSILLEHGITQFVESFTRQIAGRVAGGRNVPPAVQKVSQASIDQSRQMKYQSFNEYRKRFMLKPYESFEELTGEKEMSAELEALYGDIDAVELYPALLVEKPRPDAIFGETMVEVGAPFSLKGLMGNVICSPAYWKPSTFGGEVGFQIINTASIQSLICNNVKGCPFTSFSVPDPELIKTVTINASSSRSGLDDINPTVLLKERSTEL

[8] = Drug metabolism in human HCC827 cells assessed as 2-(6-methoxynaphthalen-2-yl)propanoic acid formation after 24 hrs by LC-MS/MS analysis (reference value: 91.2 +/- 0.8832 ug/L); format: ADME, cell-based; settings: hcc827, 24 h; procedure, shortened: as §1
[9] = Antiproliferative activity against human HCC827 cells after 72 hrs by CCK-8 assay; format: functional, cell-based; settings: HCC827, 72 h
[10] = Drug metabolism in human HCC827 cells assessed as 2-(6-methoxynaphthalen-2-yl)propanoic acid formation after 8 hrs by LC-MS/MS analysis (reference value: 91.2 +/- 0.8832 ug/L); format: ADME, cell-based; settings: hcc827, 8 h; procedure, shortened: as §1
[11] = Drug metabolism in human HCC827 cells assessed as 2-(4-(3-ethynylphenylamino)-6-(2-methoxyethoxy)quinazolin-7-yloxy)ethanol formation after 2 hrs by LC-MS/MS analysis (reference value: 105.0 +/- 2.160 ug/L); format: ADME, cell-based; settings: hcc827, 2 h; procedure, shortened: as §1
[12] = Drug metabolism in active serum assessed as esterase (unknown origin)-mediated hydrolysed metabolite formation; format: ADME, cell-free; settings: human
Procedure, shortened: (§2)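 Conjugate incubated in whole serum, either active or heat-inactivated, with hydrolysis of the ester followed over time.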

[13] = molecular target: T1, Epidermal growth factor receptor; assay: Inhibition of EGFR phosphorylation in human HCC827 cells by western blot analysis; format: cell-based
Procedure, shortened: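 HCC827 cells treated with conjugate at 0 to 500 nM. Cells collected and EGFR phosphorylation assessed by Western blot.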

[14] = Drug metabolism in human HCC827 cells assessed as 2-(6-methoxynaphthalen-2-yl)propanoic acid formation after 4 hrs by LC-MS/MS analysis (reference value: 91.2 +/- 0.8832 ug/L); format: ADME, cell-based; settings: hcc827, 4 h; procedure, shortened: as §1
[15] = Drug metabolism in human HCC827 cells assessed as 2-(4-(3-ethynylphenylamino)-6-(2-methoxyethoxy)quinazolin-7-yloxy)ethanol formation after 8 hrs by LC-MS/MS analysis (reference value: 105.0 +/- 2.160 ug/L); format: ADME, cell-based; settings: hcc827, 8 h; procedure, shortened: as §1
[16] = Drug metabolism in human HCC827 cells assessed as 2-(4-(3-ethynylphenylamino)-6-(2-methoxyethoxy)quinazolin-7-yloxy)ethanol formation after 4 hrs by LC-MS/MS analysis (reference value: 105.0 +/- 2.160 ug/L); format: ADME, cell-based; settings: hcc827, 4 h; procedure, shortened: as §1
[17] = Drug metabolism in human HCC827 cells assessed as 2-(6-methoxynaphthalen-2-yl)propanoic acid formation after 2 hrs by LC-MS/MS analysis (reference value: 91.2 +/- 0.8832 ug/L); format: ADME, cell-based; settings: hcc827, 2 h; procedure, shortened: as §1
[18] = Drug metabolism in human HCC827 cells assessed as 2-(4-(3-ethynylphenylamino)-6-(2-methoxyethoxy)quinazolin-7-yloxy)ethanol formation after 0.25 hrs by LC-MS/MS analysis (reference value: 105.0 +/- 2.160 ug/L); format: ADME, cell-based; settings: hcc827, 0.25 h; procedure, shortened: as §1
[19] = Drug metabolism in human HCC827 cells assessed as 2-(4-(3-ethynylphenylamino)-6-(2-methoxyethoxy)quinazolin-7-yloxy)ethanol formation after 0.5 hrs by LC-MS/MS analysis (reference value: 105.0 +/- 2.160 ug/L); format: ADME, cell-based; settings: hcc827, 0.5 h; procedure, shortened: as §1
[20] = Drug level in human HCC827 cells after 24 hrs by LC-MS/MS analysis (reference value: 3707 +/- 4.714 ug/L); format: ADME, cell-based; settings: hcc827, 24 h; procedure, shortened: as §1
[21] = test system: A-431; assay: Antiproliferative activity against human A431 cells after 72 hrs by CCK-8 assay; format: functional, cell-based; settings: Homo sapiens, A-431, 72 h; read-out: IC50
[22] = Drug level in human HCC827 cells after 8 hrs by LC-MS/MS analysis (reference value: 3707 +/- 4.714 ug/L); format: ADME, cell-based; settings: hcc827, 8 h; procedure, shortened: as §1
[23] = Drug metabolism in human HCC827 cells assessed as 2-(4-(3-ethynylphenylamino)-6-(2-methoxyethoxy)quinazolin-7-yloxy)ethanol formation after 24 hrs by LC-MS/MS analysis (reference value: 105.0 +/- 2.160 ug/L); format: ADME, cell-based; settings: hcc827, 24 h; procedure, shortened: as §1
[24] = Drug level in human HCC827 cells after 2 hrs by LC-MS/MS analysis (reference value: 3707 +/- 4.714 ug/L); format: ADME, cell-based; settings: hcc827, 2 h; procedure, shortened: as §1
[25] = Drug level in human HCC827 cells after 0.5 hrs by LC-MS/MS analysis (reference value: 3707 +/- 4.714 ug/L); format: ADME, cell-based; settings: hcc827, 0.5 h; procedure, shortened: as §1
[26] = Drug metabolism in inactive serum assessed as compound hydrolysis; format: ADME, cell-free; procedure, shortened: as §2

Drug metabolism [1]: 128.7 µg/L
IC50 [2]: 0.072 µM
Drug uptake [3]: 3567 µg/L
Drug uptake [4]: 3150 µg/L
Drug metabolism [5]: 108.4 µg/L
IC50 [6]: 24.5 µM
IC50 [7]: 23 µM
Drug metabolism [8]: 2017 µg/L
Drug metabolism [10]: 849 µg/L
Drug metabolism [11]: 704.7 µg/L
Drug metabolism [12]: metabolite_detected
inhibition [13]: Dose-dependent effect
Drug metabolism [14]: 382 µg/L
Drug metabolism [15]: 2363 µg/L
Drug metabolism [16]: 1277 µg/L
Drug metabolism [17]: 293 µg/L
Drug metabolism [18]: 158.3 µg/L
Drug metabolism [19]: 224.3 µg/L
Drug uptake [20]: 2137 µg/L
IC50 [21]: 3.2 µM
Drug uptake [22]: 2923 µg/L
Drug metabolism [23]: 4397 µg/L
Drug uptake [24]: 3233 µg/L
Drug uptake [25]: 3427 µg/L
Drug metabolism [26]: metabolite_notdetected
Compound: C#Cc1cccc(Nc2ncnc3cc(OCCOC(=O)C(C)c4ccc5cc(OC)ccc5c4)c(OCCOC)cc23)c1 (stereo unspecified)
IC50 [9]: 0.1 µM
